Laboratory results: ChEMBL document CHEMBL3758135 (J Nat Prod, 2015)

Legend:
Prostaglandin E synthase = target: T1, Prostaglandin E synthase (Homo sapiens, UniProt O14684); assay: Inhibition of mPGES-1 in human IL-1beta-stimulated A549 cell microsomes assessed as reduction of PGE2 formation from PGH2 preincubated for 15 mins by HPLC analysis; type: cell-based
T1 sequence (O14684 whole entry): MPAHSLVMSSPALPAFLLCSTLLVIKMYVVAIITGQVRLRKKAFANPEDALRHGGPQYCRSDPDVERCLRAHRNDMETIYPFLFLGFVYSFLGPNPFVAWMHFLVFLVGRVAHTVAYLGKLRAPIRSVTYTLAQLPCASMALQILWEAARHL
How it was run: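 A549 cells stimulated with 2 ng/mL IL-1β for 72 h at 37 °C, 5% CO2, then sonicated and homogenized. Microsomal pellet collected at 174000g, 1 h, 4 °C. Membranes diluted in 0.1 M K3PO4, pH 7.4, with 2.5 mM glutathione. Compound or vehicle added for 15 min at 4 °C. Reaction started with 20 μM PGH2, stopped after 1 min with FeCl2/citric acid containing 11β-PGE2 internal standard. PGE2 measured by SPE-HPLC.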

Histone deacetylase = assay: Inhibition of HDAC in human HeLa cell nuclear extract using BML-KI104 Fluor de Lys as substrate by fluorescence-based assay

SMILES | IC50 (Prostaglandin E synthase) [µM] | IC50 (Histone deacetylase) [µM]
COc1cc(/C=C/C(=O)C(CC=C(C)C)(CC=C(C)C)C(=O)/C=C/c2ccc(OCC=C(C)C)c(OC)c2)ccc1OCC=C(C)C | 2 | –
COc1cc(/C=C/C(=O)CC(=O)/C=C/c2ccc(OC/C=C(\C)CCC=C(C)C)c(OC)c2)ccc1OC/C=C(\C)CCC=C(C)C | 2 | 188
COc1cc(/C=C/C(=O)CC(=O)/C=C/c2ccc(OC/C=C(\C)CC/C=C(\C)CCC=C(C)C)c(OC)c2)ccc1OC/C=C(\C)CC/C=C(\C)CCC=C(C)C | 2 | 122
COc1cc(/C=C/C(=O)CC(=O)/C=C/c2ccc(OC/C=C(\C)CCC=C(C)C)c(OC)c2)ccc1O | 1.02 | 495
COc1cc(/C=C/C(=O)CC(=O)/C=C/c2ccc(OC/C=C(\C)CC/C=C(\C)CCC=C(C)C)c(OC)c2)ccc1O | 2 | 84.2
COc1cc(/C=C/C(=O)C(C/C=C(\C)CCC=C(C)C)C(=O)/C=C/c2ccc(OC/C=C(\C)CCC=C(C)C)c(OC)c2)ccc1OC/C=C(\C)CCC=C(C)C | 2 | 217
COc1cc(/C=C/C(=O)C(CC=C(C)C)C(=O)/C=C/c2ccc(OCC=C(C)C)c(OC)c2)ccc1OCC=C(C)C | 2 | –
COc1cc(/C=C/C(=O)CC(=O)/C=C/c2ccc(OCC=C(C)C)c(OC)c2)ccc1OCC=C(C)C | 2 | 347
COc1cc(/C=C/C(=O)C(C/C=C(\C)CCC=C(C)C)(C/C=C(\C)CCC=C(C)C)C(=O)/C=C/c2ccc(OC/C=C(\C)CCC=C(C)C)c(OC)c2)ccc1OC/C=C(\C)CCC=C(C)C | 2 | 786
COc1cc(/C=C/C(=O)CC(=O)/C=C/c2ccc(OCC=C(C)C)c(OC)c2)ccc1O | 0.93 | 5620
COc1cc(/C=C/C(=O)CC(=O)/C=C/c2ccc(O)c(OC)c2)ccc1O [CURCUMIN] | 0.22 | –
